Laboratory results: ChEMBL document CHEMBL1154183, “Structure-based optimization of potent and selective inhibitors of the tyrosine kinase erythropoietin producing human hepatocellular carcinoma receptor B4 (EphB4)” (J Med Chem, 2009)

How the values were obtained:
[1] = Inhibition of Aurora assessed as remaining enzyme activity at 3 uM relative to DMSO
Procedure, shortened: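 Panel assay run robotically at room temperature for 30 min with 10 mM magnesium acetate and [γ-33P]ATP (800 cpm/pmol) at 5, 20 or 50 μM, chosen per kinase to be at or below its ATP Km. Reactions were started with MgATP, stopped with orthophosphoric acid and spotted on P81 filters. Activity is the mean of duplicates at a single inhibitor concentration, as % of DMSO control.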

[2] = target: Interleukin-1 receptor-associated kinase 4 (Homo sapiens) (UniProt Q9NWZ3); assay: Inhibition of IRAK4 assessed as remaining enzyme activity at 3 uM relative to DMSO
Procedure, shortened: (§1)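 Dundee kinase panel, radiometric: [γ-33P]ATP (800 cpm/pmol) at 5, 20 or 50 μM, at or below each kinase's ATP Km; 10 mM magnesium acetate; robotic, room temperature, 30 min. Reactions started with MgATP, stopped with orthophosphoric acid, spotted onto P81 filters. Inhibitor tested at a single concentration; mean % activity of duplicates relative to DMSO control.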

[3] = target: Serine/threonine-protein kinase pim-1 (Homo sapiens) (UniProt P11309); assay: Inhibition of PIM1 assessed as remaining enzyme activity at 3 uM relative to DMSO
Procedure, shortened: (§2)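 Radiometric kinase assay run robotically at room temperature for 30 min. Contained 10 mM magnesium acetate and [γ-33P]ATP (800 cpm/pmol) at 5, 20 or 50 μM, chosen per kinase to be at or below its ATP Km. Reactions were started with MgATP, stopped with orthophosphoric acid and spotted onto P81 filters. Result is mean % activity of duplicates at one inhibitor concentration versus DMSO control.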

[4] = target: Mitogen-activated protein kinase kinase kinase kinase 2 (Homo sapiens) (UniProt Q12851); assay: Inhibition of GCK assessed as remaining enzyme activity at 3 uM relative to DMSO; procedure, shortened: as §1
[5] = target: Serine/threonine-protein kinase Nek6 (Homo sapiens) (UniProt Q9HC98); assay: Inhibition of NEK6 assessed as remaining enzyme activity at 3 uM relative to DMSO; procedure, shortened: as §2
[6] = target: Serine/threonine-protein kinase Chk2 (Homo sapiens) (UniProt O96017); assay: Inhibition of CHK2 assessed as remaining enzyme activity at 3 uM relative to DMSO; procedure, shortened: as §1
[7] = target: Mitogen-activated protein kinase 1 (Homo sapiens) (UniProt P28482); assay: Inhibition of ERK2 assessed as remaining enzyme activity at 3 uM relative to DMSO; procedure, shortened: as §1
[8] = target: Tyrosine-protein kinase Lyn (Homo sapiens) (UniProt P07948); assay: Binding affinity to LYN assessed as percentage of kinase remaining bound to the bead at 1 uM by T7 phage display based binding assay
Procedure, shortened: (§3)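 Competition binding assay run by a contract lab. Each kinase was expressed as a fusion to T7 phage, full-length for small kinases and catalytic domain for large ones. Phage were mixed with an immobilized known kinase inhibitor on streptavidin magnetic beads and with test compound at a single 1 μM. Kinase/phage still bound to the beads was quantified by qPCR and expressed as % of DMSO control.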

[9] = target: Ephrin type-A receptor 6 (Homo sapiens) (UniProt Q9UF33); assay: Binding affinity to EPHA6 assessed as percentage of kinase remaining bound to the bead at 1 uM by T7 phage display based binding assay; procedure, shortened: as §3
[10] = target: Mitogen-activated protein kinase kinase kinase 11 (Homo sapiens) (UniProt Q16584); assay: Inhibition of MLK3 assessed as remaining enzyme activity at 1 uM relative to DMSO; procedure, shortened: as §2
[11] = target: Glycogen synthase kinase-3 beta (Homo sapiens) (UniProt P49841); assay: Inhibition of GSK3-beta assessed as remaining enzyme activity at 1 uM relative to DMSO; procedure, shortened: as §1
[12] = target: Serine/threonine-protein kinase STK11 (Homo sapiens) (UniProt Q15831); assay: Inhibition of LKB1 assessed as remaining enzyme activity at 1 uM relative to DMSO; procedure, shortened: as §1
[13] = target: Dual specificity protein kinase TTK (Homo sapiens) (UniProt P33981); assay: Inhibition of TTK assessed as remaining enzyme activity at 1 uM relative to DMSO
[14] = target: RAC-alpha serine/threonine-protein kinase (Homo sapiens) (UniProt P31749); assay: Inhibition of PKBalpha assessed as remaining enzyme activity at 1 uM relative to DMSO; procedure, shortened: as §2
[15] = target: Mitogen-activated protein kinase 8 (Homo sapiens) (UniProt P45983); assay: Inhibition of JNK1 assessed as remaining enzyme activity at 1 uM relative to DMSO
Procedure, shortened: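 Radiometric kinase assay run robotically at room temperature for 30 min, linear in time and enzyme. Conditions: 10 mM magnesium acetate, [γ-33P]ATP (800 cpm/pmol) at 5, 20 or 50 μM per kinase, at or below its ATP Km. Started with MgATP and stopped with orthophosphoric acid, then spotted on P81 filters. Reported as mean % activity of duplicates versus DMSO controls.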

Sequence of Interleukin-1 receptor-associated kinase 4 (Homo sapiens) (Q9NWZ3 whole entry): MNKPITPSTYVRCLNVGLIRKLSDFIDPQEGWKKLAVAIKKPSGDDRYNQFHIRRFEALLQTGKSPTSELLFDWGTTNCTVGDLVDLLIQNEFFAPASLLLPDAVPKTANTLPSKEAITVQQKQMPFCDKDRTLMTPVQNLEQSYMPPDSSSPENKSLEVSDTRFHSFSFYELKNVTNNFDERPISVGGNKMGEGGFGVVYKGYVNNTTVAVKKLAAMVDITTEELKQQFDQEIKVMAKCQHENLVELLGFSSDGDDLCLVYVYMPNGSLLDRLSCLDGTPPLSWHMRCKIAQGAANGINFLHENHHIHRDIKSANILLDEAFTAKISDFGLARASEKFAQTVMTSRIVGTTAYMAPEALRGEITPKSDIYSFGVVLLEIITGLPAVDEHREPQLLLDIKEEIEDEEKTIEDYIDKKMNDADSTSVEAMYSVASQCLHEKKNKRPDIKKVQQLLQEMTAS
Sequence of Serine/threonine-protein kinase Nek6 (Homo sapiens) (Q9HC98 whole entry): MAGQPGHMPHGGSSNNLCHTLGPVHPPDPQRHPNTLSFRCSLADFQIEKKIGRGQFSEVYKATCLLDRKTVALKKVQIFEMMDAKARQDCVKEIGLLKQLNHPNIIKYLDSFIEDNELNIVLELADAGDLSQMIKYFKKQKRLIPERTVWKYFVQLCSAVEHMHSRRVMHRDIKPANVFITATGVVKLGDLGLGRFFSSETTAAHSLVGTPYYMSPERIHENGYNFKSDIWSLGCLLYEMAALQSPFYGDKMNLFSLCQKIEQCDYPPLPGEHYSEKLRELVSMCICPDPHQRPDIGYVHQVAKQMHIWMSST
Sequence of Mitogen-activated protein kinase kinase kinase kinase 2 (Homo sapiens) (Q12851 whole entry): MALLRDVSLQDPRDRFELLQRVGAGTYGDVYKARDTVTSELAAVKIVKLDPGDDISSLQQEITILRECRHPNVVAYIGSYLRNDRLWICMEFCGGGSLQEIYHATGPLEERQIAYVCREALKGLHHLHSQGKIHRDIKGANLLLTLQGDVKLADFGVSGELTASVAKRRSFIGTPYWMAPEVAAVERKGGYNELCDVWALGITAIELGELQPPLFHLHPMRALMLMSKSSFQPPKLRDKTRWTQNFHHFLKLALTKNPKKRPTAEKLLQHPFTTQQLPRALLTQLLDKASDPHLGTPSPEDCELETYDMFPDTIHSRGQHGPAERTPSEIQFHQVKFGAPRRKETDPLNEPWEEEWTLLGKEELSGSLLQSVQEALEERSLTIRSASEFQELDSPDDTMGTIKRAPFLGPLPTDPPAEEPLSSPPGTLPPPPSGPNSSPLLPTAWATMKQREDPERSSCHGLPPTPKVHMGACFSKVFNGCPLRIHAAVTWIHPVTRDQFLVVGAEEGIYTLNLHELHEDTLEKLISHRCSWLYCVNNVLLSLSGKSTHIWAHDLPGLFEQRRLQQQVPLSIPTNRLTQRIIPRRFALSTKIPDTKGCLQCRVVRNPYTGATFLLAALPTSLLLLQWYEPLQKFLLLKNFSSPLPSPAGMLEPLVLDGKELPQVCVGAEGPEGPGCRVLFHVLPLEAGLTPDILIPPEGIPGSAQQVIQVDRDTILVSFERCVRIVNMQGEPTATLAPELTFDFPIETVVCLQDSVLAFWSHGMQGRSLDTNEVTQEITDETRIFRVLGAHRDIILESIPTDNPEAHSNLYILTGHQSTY
Sequence of Tyrosine-protein kinase Lyn (Homo sapiens) (P07948 2-512 limits assumed): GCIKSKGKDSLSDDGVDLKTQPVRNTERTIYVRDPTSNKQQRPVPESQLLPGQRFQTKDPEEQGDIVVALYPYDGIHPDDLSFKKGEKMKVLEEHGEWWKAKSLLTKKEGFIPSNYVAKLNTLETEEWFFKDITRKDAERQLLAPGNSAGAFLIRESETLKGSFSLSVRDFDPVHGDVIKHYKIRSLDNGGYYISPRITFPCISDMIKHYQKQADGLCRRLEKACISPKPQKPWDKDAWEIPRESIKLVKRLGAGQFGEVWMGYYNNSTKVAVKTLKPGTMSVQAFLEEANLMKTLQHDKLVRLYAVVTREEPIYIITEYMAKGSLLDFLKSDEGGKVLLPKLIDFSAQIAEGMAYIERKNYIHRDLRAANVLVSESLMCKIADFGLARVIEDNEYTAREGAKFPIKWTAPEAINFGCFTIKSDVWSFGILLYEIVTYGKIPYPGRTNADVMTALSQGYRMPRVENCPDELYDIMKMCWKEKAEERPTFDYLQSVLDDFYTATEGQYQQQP
Sequence of Glycogen synthase kinase-3 beta (Homo sapiens) (P49841 whole entry, looked up): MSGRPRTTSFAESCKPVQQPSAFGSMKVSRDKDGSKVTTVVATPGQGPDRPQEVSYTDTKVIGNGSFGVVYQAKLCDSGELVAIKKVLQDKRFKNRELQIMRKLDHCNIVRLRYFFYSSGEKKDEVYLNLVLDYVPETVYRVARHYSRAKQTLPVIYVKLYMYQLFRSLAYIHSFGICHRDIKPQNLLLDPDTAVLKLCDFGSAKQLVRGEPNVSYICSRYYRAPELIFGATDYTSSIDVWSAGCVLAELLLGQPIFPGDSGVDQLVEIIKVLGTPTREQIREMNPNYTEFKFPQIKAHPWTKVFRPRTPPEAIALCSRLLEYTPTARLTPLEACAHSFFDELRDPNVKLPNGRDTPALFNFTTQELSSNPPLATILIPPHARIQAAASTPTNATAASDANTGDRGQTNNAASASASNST
Sequence of Serine/threonine-protein kinase pim-1 (Homo sapiens) (P11309 whole entry, looked up): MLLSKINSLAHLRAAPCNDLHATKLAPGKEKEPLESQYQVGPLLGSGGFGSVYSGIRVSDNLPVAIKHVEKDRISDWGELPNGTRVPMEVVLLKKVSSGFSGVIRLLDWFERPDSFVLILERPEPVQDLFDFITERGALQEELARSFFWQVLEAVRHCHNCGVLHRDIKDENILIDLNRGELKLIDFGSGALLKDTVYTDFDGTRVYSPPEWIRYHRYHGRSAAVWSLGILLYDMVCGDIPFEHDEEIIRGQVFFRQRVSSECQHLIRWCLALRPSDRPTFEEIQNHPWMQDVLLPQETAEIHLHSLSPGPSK
Sequence of Mitogen-activated protein kinase 8 (Homo sapiens) (P45983 whole entry): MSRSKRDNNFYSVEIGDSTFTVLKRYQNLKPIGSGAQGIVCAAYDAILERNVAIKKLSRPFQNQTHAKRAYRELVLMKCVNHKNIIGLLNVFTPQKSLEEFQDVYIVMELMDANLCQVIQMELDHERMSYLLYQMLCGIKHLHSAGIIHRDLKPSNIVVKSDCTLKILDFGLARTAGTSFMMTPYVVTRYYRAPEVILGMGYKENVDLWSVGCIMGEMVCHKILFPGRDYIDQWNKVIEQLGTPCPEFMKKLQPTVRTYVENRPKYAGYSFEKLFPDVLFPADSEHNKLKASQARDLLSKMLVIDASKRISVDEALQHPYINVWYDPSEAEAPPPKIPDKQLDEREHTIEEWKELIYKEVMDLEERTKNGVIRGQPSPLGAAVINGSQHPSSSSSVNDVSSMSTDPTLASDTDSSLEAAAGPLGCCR
Sequence of Ephrin type-A receptor 6 (Homo sapiens) (Q9UF33 whole entry): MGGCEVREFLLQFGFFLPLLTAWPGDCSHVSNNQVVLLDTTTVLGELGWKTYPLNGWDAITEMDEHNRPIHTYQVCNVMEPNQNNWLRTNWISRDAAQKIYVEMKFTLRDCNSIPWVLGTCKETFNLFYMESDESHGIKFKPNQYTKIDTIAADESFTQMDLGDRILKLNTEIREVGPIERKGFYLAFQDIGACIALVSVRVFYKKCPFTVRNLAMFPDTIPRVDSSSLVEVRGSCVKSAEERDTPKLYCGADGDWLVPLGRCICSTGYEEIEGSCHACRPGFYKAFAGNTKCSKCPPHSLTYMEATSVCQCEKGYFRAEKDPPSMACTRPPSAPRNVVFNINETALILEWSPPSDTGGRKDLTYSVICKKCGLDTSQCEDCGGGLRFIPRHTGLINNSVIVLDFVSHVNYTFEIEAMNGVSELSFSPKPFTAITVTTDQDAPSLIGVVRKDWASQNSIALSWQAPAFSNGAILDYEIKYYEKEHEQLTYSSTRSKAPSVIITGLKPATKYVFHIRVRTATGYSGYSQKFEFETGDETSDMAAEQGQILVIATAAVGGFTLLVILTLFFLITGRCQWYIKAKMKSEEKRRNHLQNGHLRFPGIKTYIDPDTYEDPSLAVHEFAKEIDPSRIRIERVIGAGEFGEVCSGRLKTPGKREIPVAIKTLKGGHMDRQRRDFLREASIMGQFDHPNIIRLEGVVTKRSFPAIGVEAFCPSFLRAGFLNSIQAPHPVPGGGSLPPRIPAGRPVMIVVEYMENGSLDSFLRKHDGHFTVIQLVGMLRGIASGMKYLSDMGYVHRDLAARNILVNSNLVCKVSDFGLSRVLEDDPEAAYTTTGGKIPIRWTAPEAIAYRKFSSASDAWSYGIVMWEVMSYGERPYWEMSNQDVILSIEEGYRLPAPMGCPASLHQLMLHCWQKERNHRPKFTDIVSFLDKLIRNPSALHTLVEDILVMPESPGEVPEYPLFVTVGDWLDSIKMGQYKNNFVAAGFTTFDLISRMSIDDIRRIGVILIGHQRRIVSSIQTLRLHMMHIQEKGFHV
Sequence of Mitogen-activated protein kinase 1 (Homo sapiens) (P28482 whole entry): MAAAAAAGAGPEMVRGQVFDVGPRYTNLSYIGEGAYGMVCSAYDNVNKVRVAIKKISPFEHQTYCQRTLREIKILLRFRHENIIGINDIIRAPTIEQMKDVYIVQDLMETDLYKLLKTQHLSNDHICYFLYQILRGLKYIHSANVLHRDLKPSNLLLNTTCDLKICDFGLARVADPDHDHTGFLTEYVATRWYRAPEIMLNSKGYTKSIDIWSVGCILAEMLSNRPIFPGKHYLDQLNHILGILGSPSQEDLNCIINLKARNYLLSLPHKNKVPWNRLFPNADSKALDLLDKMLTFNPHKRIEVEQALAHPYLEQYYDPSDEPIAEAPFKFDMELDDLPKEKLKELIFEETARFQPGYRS

| Activity [1] [%] | Activity [2] [%] | Activity [3] [%] | Activity [4] [%] | Activity [5] [%] | Activity [6] [%] | Activity [7] [%] | Activity [8] [%] | Activity [9] [%] | Activity [10] [%] | Activity [11] [%] | Activity [12] [%] | Activity [13] [%] | Activity [14] [%] | Activity [15] [%] | Compound |
| --- | --- | --- | --- | --- | --- | --- | --- | --- | --- | --- | --- | --- | --- | --- | --- |
| 104 | 93 | 96 | 109 | 103 | 99 | 91 |  |  |  |  |  |  |  |  | COc1ccccc1-n1c(-c2ccccc2C)cn2c3c(=O)[nH]c(=O)n(C)c3nc12 |
|  |  |  |  |  |  |  | 0.4 | 40 | 101 | 89 | 75 | 98 | 98 | 96 | COc1ccccc1-n1c(-c2cc(O)ccc2C)cn2c3c(=O)[nH]c(=O)n(C)c3nc12 |
